We go through eleven compounds from PMC6697619 (Cell chemical biology, 2019).

Where “and” joins values, the source holds several entries; their conditions need not be identical. Identical values can stand only once. Entries after “also recorded” stand apart in the source; their conditions may differ. Like-named read-outs stand apart in the source and are kept apart here.

For test [1], the system named is normal colon cells (CoN, ATCC CRL-1790). Nature of the test: XTT cell viability assay, normal colon cells. It counts as cell-based, human. As to conditions: read-out: GI50 normal colon. A general note: Tetrazolium dyes change colour on reduction, which living cells bring about.
Test [2] relates to HCT-116 colorectal cancer cells. Nature of the test: XTT cell viability assay, HCT-116. It counts as cell-based, human. Particulars: for GI50: read-out: GI50 HCT-116.
The next test deals with HIV TAR. The experiment in a line: DSF specificity screen, HIV TAR. It counts as binding. Particulars: 5 μM compound, up to 5-fold molar excess. The method in brief:
(§1)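 Thermal melt by DSF with SYBR Green: each RNA was exposed to 5 μM test compound and its Tm was determined. Melts were run continuously up to 99°C at 0.09°C/s, with 5 acquisitions per °C and 0.75 s integration. Tm was taken as the half-denatured temperature from a 4PL sigmoidal fit of fluorescence against temperature.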

Test [3] deals with Dicer-mediated processing of pre-miR-21 (Homo sapiens, UniProt Q9UPY3). The experiment in a line: Dicer processing assay. It counts as biochemical. As to conditions: for shift in Tm in the presence of Dicer: vs DMSO only control.
Dicer-mediated processing of pre-miR-21, sequence (Q9UPY3 whole entry): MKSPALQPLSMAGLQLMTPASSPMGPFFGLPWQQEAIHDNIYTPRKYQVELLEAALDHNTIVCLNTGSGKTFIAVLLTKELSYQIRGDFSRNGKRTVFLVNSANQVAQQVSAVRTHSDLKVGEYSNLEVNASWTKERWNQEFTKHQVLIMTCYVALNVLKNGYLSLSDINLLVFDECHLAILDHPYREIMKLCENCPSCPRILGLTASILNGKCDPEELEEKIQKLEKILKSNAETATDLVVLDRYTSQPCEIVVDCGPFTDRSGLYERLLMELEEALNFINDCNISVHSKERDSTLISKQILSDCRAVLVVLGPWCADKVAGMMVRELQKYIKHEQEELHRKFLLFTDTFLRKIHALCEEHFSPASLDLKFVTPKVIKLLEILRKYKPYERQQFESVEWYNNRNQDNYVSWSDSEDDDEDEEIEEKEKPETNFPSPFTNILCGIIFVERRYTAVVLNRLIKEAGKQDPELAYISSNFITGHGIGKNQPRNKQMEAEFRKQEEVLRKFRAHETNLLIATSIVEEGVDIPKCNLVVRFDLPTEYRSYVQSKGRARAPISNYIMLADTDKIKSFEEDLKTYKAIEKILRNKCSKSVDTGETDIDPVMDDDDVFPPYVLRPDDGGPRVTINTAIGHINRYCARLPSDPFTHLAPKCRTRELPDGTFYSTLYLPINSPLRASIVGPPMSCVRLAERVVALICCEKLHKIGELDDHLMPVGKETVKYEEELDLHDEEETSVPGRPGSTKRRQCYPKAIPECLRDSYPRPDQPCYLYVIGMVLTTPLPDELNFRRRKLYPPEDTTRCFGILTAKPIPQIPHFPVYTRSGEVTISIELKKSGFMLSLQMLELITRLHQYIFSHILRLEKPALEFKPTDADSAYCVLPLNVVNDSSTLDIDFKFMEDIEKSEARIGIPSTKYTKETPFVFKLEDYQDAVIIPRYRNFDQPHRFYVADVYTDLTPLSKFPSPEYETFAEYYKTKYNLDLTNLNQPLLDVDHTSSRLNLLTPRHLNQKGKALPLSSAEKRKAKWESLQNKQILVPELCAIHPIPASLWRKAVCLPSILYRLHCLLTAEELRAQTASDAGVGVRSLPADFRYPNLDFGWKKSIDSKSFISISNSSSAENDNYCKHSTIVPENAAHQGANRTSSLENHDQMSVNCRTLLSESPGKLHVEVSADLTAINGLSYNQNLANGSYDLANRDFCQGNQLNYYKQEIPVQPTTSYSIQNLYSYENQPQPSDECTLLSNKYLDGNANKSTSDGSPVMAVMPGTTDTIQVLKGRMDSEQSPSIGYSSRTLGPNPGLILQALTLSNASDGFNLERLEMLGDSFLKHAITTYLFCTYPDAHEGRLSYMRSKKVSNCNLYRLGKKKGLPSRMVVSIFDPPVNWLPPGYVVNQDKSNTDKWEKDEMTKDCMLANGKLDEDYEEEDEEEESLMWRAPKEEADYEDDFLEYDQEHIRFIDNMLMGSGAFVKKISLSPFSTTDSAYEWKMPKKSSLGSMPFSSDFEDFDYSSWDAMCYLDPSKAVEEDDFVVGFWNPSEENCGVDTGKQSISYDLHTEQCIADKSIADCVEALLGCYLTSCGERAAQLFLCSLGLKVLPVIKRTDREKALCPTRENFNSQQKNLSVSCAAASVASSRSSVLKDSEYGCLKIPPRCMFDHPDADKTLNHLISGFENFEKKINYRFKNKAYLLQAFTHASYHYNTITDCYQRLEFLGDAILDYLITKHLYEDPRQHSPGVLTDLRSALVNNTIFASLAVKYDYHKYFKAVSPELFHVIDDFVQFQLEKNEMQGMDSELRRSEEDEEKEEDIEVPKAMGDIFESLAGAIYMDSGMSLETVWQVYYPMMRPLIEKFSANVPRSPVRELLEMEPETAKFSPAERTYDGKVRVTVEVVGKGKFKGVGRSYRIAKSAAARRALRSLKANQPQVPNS
The test system of test [4] is pre-miR-21. The experiment in a line: Differential scanning calorimetry. It counts as binding. As to conditions: 30 μM pre-miR-21, 300 μM bPGN. The method in brief:
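Pre-miR-21 (30 μM), with or without 300 μM test compound, in 0.25 mM Tris-HCl pH 7.5, 0.25 mM NaCl and 1.5% DMSO, degassed. The cell was pressurised to 30 psi and run through 8 alternating up/down scans at 60°C/hr with a 16 s filter. The first up scan was subtracted, the baseline corrected, and the data fitted to a non-2-state unfolding model to give Tm and enthalpy for each transition.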
Background: Differential scanning calorimetry records heat flow against a reference as temperature is scanned.

Another test relates to PTEN. The experiment in a line: RT-qPCR of PTEN transcript in HCT-116 cells. It counts as cell-based, human. Background: Quantitative PCR measures a nucleic acid by following its amplification.
Test [5] deals with pre-miR-21. Nature of the test: RT-qPCR of pre-miR-21 expression in HCT-116 cells. It counts as cell-based, human. As to conditions: 50 nM, up to 24 hours post-treatment.
The subject of test [6] is miRs -1246, -203a-3p, -200b-3p, -361. The experiment in a line: RT-qPCR of other miRs in HCT-116 cells. It counts as cell-based, human. As to conditions: 50 nM, 0-24 h. The essentials:
(§2)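 HCT-116 cells at 50–60% confluence were given 50 nM test compound, and RNA was extracted at time points from 0 to 24 h. miRNAs were quantified by RT-qPCR with LNA primers: 95°C 10 min, then 45 cycles of 95°C 10 s, 60°C 1 min and 95°C 10 s. U6 snRNA served as reference and UniSp6 as spike-in control; run in triplicate.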

A further test concerns miR-21. Nature of the test: RT-qPCR of miR-21 expression in HCT-116 cells. Particulars: 50 nM, within 2 hours post-treatment. It counts as cell-based, human. The essentials:
as §2

A further test concerns PDCD4. The experiment in a line: RT-qPCR of PDCD4 transcript in HCT-116 cells. It counts as cell-based, human.
The next test relates to pre-miR-638. The experiment in a line: DSF specificity screen, pre-miR-638. It counts as binding. Particulars: 5 μM compound, up to 5-fold molar excess. The essentials:
as §1

In a further test the test system is Pdcd4 and PTEN. Nature of the test: Western blot of Pdcd4 and PTEN protein in HCT-116 cells. It counts as cell-based, human. As to conditions: 50 nM, within 24 hours post-treatment. The essentials:
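HCT-116 cells treated with 50 nM test compound were harvested at 0–36 h. Lysates were TCA/acetone precipitated, redissolved in 8 M urea, and 20 μg protein per lane was separated on 4–12% Bis-Tris gels, then dry-transferred to PVDF. Blots were probed with mouse anti-PDCD4 or anti-PTEN plus rabbit anti-GAPDH (internal control) and detected with IR-dye secondaries.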

A further test concerns tRNA (Lys,3). The experiment in a line: DSF specificity screen, tRNA. It counts as binding. Particulars: 5 μM compound, up to 5-fold molar excess. The essentials: as §1
For test [7], the target named is pre-miR-21. The experiment in a line: Fluorescence displacement assay. Particulars: data not shown. It counts as binding.
Test [8] concerns pre-miR-21. The experiment in a line: Differential scanning fluorimetry. It counts as binding. As to conditions: titration up to 20-25 μM.
[9] abbreviates: XTT, ATCC CRL-1790, 24 hours post-treatment.

By GI50 is commonly meant the concentration giving 50% growth inhibition. “1,5-bis[3-(2-hydroxyethylamino)propylamino]anthracene-9,10-dione hydrochloride [Compound 6]”: the GI50 in test [1] (setting [9]) was 1100 ± 800 nM; in test [2] (XTT, 24 hours post-treatment), 3200 ± 600 nM. Besides, the “GI50 HCT-116 in words” value in test [2] (XTT, 24 hours post-treatment) is “high nanomolar”.
Take `CCCC[C@H]1CCCCCCc2[nH]c(/C=C3\N=CC(c4ccc[nH]4)=C3OC)cc21` [Compound 1, butylcycloheptyl prodiginine]: the “Tm change of HIV TAR” value in the test with HIV TAR is “did not significantly change the Tm”. The “shift in Tm in the presence of Dicer” value in [3] (50 μM compound, DSF) is −2.8 °C; in test [3] (100 μM compound, DSF) it was −0.6 °C. Besides, in test [3] (50 and 100 μM, 10U Dicer per 10 μM pre-miR-21), the “inhibition of Dicer processing of pre-miR-21, gel shift” value is given as “dose dependent inhibition of Dicer processing”. Further, the “Tm of pre-miR-21 under Dicer reaction conditions” value in [3] (in the presence of 10 μM compound, DSF) was 62.2 °C. Besides, the “DSC thermal transition Tm1 of pre-miR-21 in the presence of compound” value in the test with pre-miR-21 [4] was found to be 42.3 °C. Besides, the “DSC thermal transition Tm2 of pre-miR-21 in the presence of compound” value in the test with pre-miR-21 [4] was determined as 68.0 °C. Further, the PTEN transcript upregulation is 2 fold in the test on PTEN (by 8 hours post-treatment) and 2 – 4 fold with PTEN (by 36 hours post-treatment). Also, the pre-miR-21 expression level result in the test on pre-miR-21 [5] was “did not significantly change”. The GI50 is no less than 10000 nM in test [1] (setting [9]) and 35 ± 3 nM in [2] (XTT, 24 hours post-treatment). The “reduction of expression level of the other tested miRs” value in test [6] was no more than 30%. Further, the “reduction of cell number” value in [2] (0.05 μM, 24-hours post-treatment) was 55%. Besides, in test [2] (concentration > 0.5 μM, 24 h), the cell death result is reported as “complete cell death”. Moreover, the IC50 in test [2] (read-out: cellular growth inhibitory activity, HCT-116, as restated in text) is 35 nM and ~35 nM. For the same compound, in the test with miR-21, the “reduction of miR-21 levels” value was ~ 80%. In addition, the PDCD4 transcript upregulation is reported as 2 fold in the test with PDCD4 (by 8 hours post-treatment) and 2 – 4 fold in the test with PDCD4 (by 36 hours post-treatment). For the same compound, in the test on pre-miR-638, the “Tm change of pre-miR-638” value is listed as “did not significantly change the Tm; also recorded: no Tm shift was observed”. In the test with Pdcd4 and PTEN, the “Pdcd4 and PTEN protein levels” value is recorded as “time dependent increase”. Moreover, the “Tm change of tRNA (Lys,3)” value in the test with tRNA (Lys,3) is “did not significantly change the Tm”.
Turning to `COC1=CC(c2cc3ccccc3[nH]2)=N/C1=C\c1[nH]c(C)cc1C` [Compound 2, obatoclax, reference compound], the GI50 in [1] (Homo sapiens, 24 h) was no less than 10000 nM; in test [2] (Homo sapiens, HCT-116, 24 h), 100 ± 10 nM.
With `CCCCCC1=C/C(=C/c2[nH]c(-c3ccc[nH]3)cc2OC)N=C1C` [Compound 3, prodigiosin, reference compound], the GI50 in [1] (Homo sapiens, 24 h) was no less than 10000 nM; in test [2] (Homo sapiens, HCT-116, 24 h), 240 ± 40 nM.
On to `CC[C@@]1(O)C[C@H](O[C@H]2C[C@H](N(C)C)[C@H](O)[C@H](C)O2)c2c(cc3c(c2O)C(=O)c2c(O)cccc2C3=O)[C@H]1C(=O)OC` [Compound 4, aklavin], for which, in test [1] (setting [9]), the concentration for 50% growth inhibition (GI50) is 1700 ± 400 nM. Moreover, in test [2] (XTT, 24 hours post-treatment), the “GI50 HCT-116 in words” value is reported as “high nanomolar” and the concentration for 50% growth inhibition (GI50) was found to be 570 ± 60 nM.
Consider `COc1cc2c3c4c1Oc1cc5c(cc1O4)[C@@H](Cc1ccc(O)c(c1)Oc1ccc(cc1)C[C@@H]3N(C)CC2)N(C)CC5` [Compound 5, trigilletine], for which the GI50 was 1000 ± 200 nM in test [1] (Homo sapiens, 24 h) and 3500 ± 500 nM in test [2] (Homo sapiens, HCT-116, 24 h). The “GI50 HCT-116 in words” value in [2] (XTT, 24 hours post-treatment) is reported as “high nanomolar”.
Take `CN1CCCC2C(c3ccccc3)C(C3=NCCCC3)C(c3ccccc3)CC21` (stereo not drawn) [Compound 7, Lobinaline]: the GI50 in test [1] (setting [9]) is greater than 10000 nM; in test [2] (XTT, 24 hours post-treatment), no less than 10000 nM.
Regarding `C[C@@H](N)C(=O)N[C@H]1CO[C@H](O)[C@H](N)[C@H]1O` [Compound 8, prumycin], the 50% growth inhibitory concentration (GI50) in test [1] (setting [9]) was 5100 ± 100 nM; in test [2] (XTT, 24 hours post-treatment), no less than 10000 nM.
Take `COc1cc2c3c(cc4ccccc4c3c1OC)N(C)CC2` [Compound 9, dehydronuciferin]: the concentration for 50% growth inhibition (GI50) was greater than 10000 nM in test [1] (setting [9]) and no less than 10000 nM in [2] (XTT, 24 hours post-treatment).
As for `O=c1[nH]cc(F)c(=O)[nH]1` [Compound 10, 5-fluorouracil, reference compound], the 50% growth inhibitory concentration (GI50) in test [1] (Homo sapiens, 24 h) is 2000 ± 200 nM; in test [2] (Homo sapiens, HCT-116, 24 h) it was 720 ± 20 nM.
Regarding `CC1(C)CCC(c2ccc(Cl)cc2)=C(CN2CCN(c3ccc(C(=O)NS(=O)(=O)c4ccc(N[C@H](CCN5CCOCC5)CSc5ccccc5)c(S(=O)(=O)C(F)(F)F)c4)cc3)CC2)C1` [Navitoclax], the “apparent binding affinity (Kd app)” value at pre-miR-21 [7] was “did not show apparent binding affinity”. In the test with pre-miR-21 [8], the “interaction with pre-miR-21 in DSF” value is “no significant interaction”.
